Structures are written as SMILES. Active and inactive are the calls of the source. The rule behind the calls is not given here.

For series [1], the target named is Mitogen-activated protein kinase 9 (Homo sapiens) (UniProt P45984). Description: Binding affinity to wild-type human full length JNK2 (M1 to Q382 residues) expressed in mammalian expression system assessed as remaining unbound target protein level at 1000 nM by Kinomescan method relative to control. The method, boiled down:
(§1)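 KINOMEscan competition binding profile across a panel of 468 kinases and mutants, with the inhibitor tested at a single concentration of 1 μM. Binding is reported as percent of control, meaning signal relative to a DMSO control.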

Series [2] relates to Mast/stem cell growth factor receptor Kit (Homo sapiens), P10721 [D816V]. Kind of series: Binding affinity to human partial length KIT D816V mutant (I571 to D952 residues) expressed in bacterial expression system assessed as remaining unbound target protein level at 1000 nM by Kinomescan method relative to control. The method, boiled down:
(§2)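 KINOMEscan competition-binding profiling across the panel of 468 kinases and mutants, with inhibitor tested at 1 μM. Binding is expressed as percent of control, with DMSO as the reference control.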

Series [3] deals with Epidermal growth factor receptor (Homo sapiens), P00533 [L861Q]. Description: Binding affinity to human partial length EGFR L861Q mutant (R669 to V1011 residues) expressed in bacterial expression system assessed as remaining unbound target protein level at 1000 nM by Kinomescan method relative to control. Summed up: as §2
The target in series [4] is Serine/threonine-protein kinase MRCK gamma (Homo sapiens) (UniProt Q6DT37). Description: Binding affinity to wild-type human partial length DMPK2 (S46 to S408 residues) expressed in bacterial expression system assessed as remaining unbound target protein level at 1000 nM by Kinomescan method relative to control.
Series [5] addresses Cyclin-dependent kinase-like 3 (Homo sapiens) (UniProt Q8IVW4). Description: Binding affinity to wild-type human partial length CDKL3 (M1 to D327 residues) expressed in bacterial expression system assessed as remaining unbound target protein level at 1000 nM by Kinomescan method relative to control.
Series [6] addresses Cyclin-dependent kinase 14 (Homo sapiens) (UniProt O94921). Description: Binding affinity to wild-type human full length PFTK1 (M1 to H451 residues) expressed in bacterial expression system assessed as remaining unbound target protein level at 1000 nM by Kinomescan method relative to control. The method, boiled down:
as §1

The target of series [7] is Serine/threonine-protein kinase Chk1 (Homo sapiens) (UniProt O14757). Kind of series: Binding affinity to wild-type human partial length CHEK1 (M1 to G289 residues) expressed in bacterial expression system assessed as remaining unbound target protein level at 1000 nM by Kinomescan method relative to control. The method, boiled down:
as §1

The subject of series [8] is Canis familiaris. Description: AUC (0 to infinity) in beagle dog at 10 mg/kg, po by LC-MS/MS analysis. Details: dose 10 mg/kg, time infinity, route oral. Format: ADME, organism-based, Canis lupus familiaris. The following applies: in vivo. Summed up:
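Non-compartmental PK. Male SD rats 190-210 g, mice and beagle dogs acclimatized one week, fasted 12 h with water, split into iv and po groups (mice 48, rats 6, dogs 6). iv 3/3/2 mg/kg (mice/rats/dogs); po 10/20/10 mg/kg; vehicle DMSO in 5% glucose water. Blood at 2 or 5 to 720 min; plasma protein-precipitated with methanol, caffeine internal standard, LC-MS/MS.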

Series [9] has as its target Cyclin-dependent kinase 4 (Homo sapiens) (UniProt P11802). Kind of series: Binding affinity to wild-type human full length CDK4 (M1 to E303 residues) expressed in mammalian expression system assessed as remaining unbound target protein level at 1000 nM by Kinomescan method relative to control. Summed up: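 KINOMEscan competitive binding profile at 1 μM inhibitor. Remaining target binding reported as percent of DMSO control.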

Series [10] deals with TGF-beta receptor type-1 (Homo sapiens) (UniProt P36897). Description: Binding affinity to wild-type human partial length TGFBR1 (D179 to M503 residues) expressed in bacterial expression system assessed as remaining unbound target protein level at 1000 nM by Kinomescan method relative to control.
For series [11], the system named is Tyrosine-protein kinase ABL1 (Homo sapiens), P00519 [Q252H]. Description: Binding affinity to human phosphorylated ABL1 Q252H mutant expressed in mammalian expression system assessed as remaining unbound target protein level at 1000 nM by Kinomescan method relative to control. The method, boiled down: (§3)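 Single-point competition binding screen across a panel of 468 kinases and mutants, with the inhibitor at 1 μM. Binding is read out as percent of a DMSO control, and targets below 1 percent control were classed as strong binders.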

For series [12], the system named is Receptor-type tyrosine-protein kinase FLT3 (Homo sapiens), P36888 [N841I]. Kind of series: Binding affinity to human partial length FLT3 N841I mutant (V592 to Y969 residues) expressed in bacterial expression system assessed as remaining unbound target protein level at 1000 nM by Kinomescan method relative to control. The method, boiled down:
as §2

Series [13] deals with STE20-like serine/threonine-protein kinase (Homo sapiens) (UniProt Q9H2G2). Kind of series: Binding affinity to wild-type human partial length SLK (S14 to A307 residues) expressed in bacterial expression system assessed as remaining unbound target protein level at 1000 nM by Kinomescan method relative to control.
Series [14] concerns Tyrosine-protein kinase ABL1 (Homo sapiens), P00519 [H396P]. Description: Binding affinity to human phosphorylated ABL1 H396P mutant (S229 to K512 residues) expressed in mammalian expression system assessed as remaining unbound target protein level at 1000 nM by Kinomescan method relative to control. The method, boiled down:
as §3

The target of series [15] is Dual specificity tyrosine-phosphorylation-regulated kinase 2 (Homo sapiens) (UniProt Q92630). Description: Binding affinity to wild-type human full length DYRK2 (M1 to S528 residues) expressed in mammalian expression system assessed as remaining unbound target protein level at 1000 nM by Kinomescan method relative to control. The method, boiled down:
as §1

In series [16] the target is Serine/threonine-protein kinase 17B (Homo sapiens) (UniProt O94768). Kind of series: Binding affinity to wild-type human full length DRAK2 (M1 to C372 residues) expressed in bacterial expression system assessed as remaining unbound target protein level at 1000 nM by Kinomescan method relative to control. Summed up:
as §3

Series [17] has as its target BDNF/NT-3 growth factors receptor (Homo sapiens) (UniProt Q16620). Description: Binding affinity to wild-type human partial length TRKB (Q547 to G838 residues) expressed in mammalian expression system assessed as remaining unbound target protein level at 1000 nM by Kinomescan method relative to control.
Series [18] has as its target Cyclin-dependent kinase 18 (Homo sapiens) (UniProt Q07002). Description: Binding affinity to wild-type human full length PCTK3 (M3 to F474 residues) expressed in bacterial expression system assessed as remaining unbound target protein level at 1000 nM by Kinomescan method relative to control. Summed up:
as §1

For series [19], the target named is Cyclin-dependent kinase 7 (Homo sapiens) (UniProt P50613). Description: Inhibition of CDK7 in human HL60 cells assessed as decrease in RNA polymerase 2 phosphorylation at Ser 5 residues up to 3 uM after 2 hrs by immunoblotting analysis. Type of series: cell-based. (A western blot detects proteins with antibodies after separation by electrophoresis.)
Cyclin-dependent kinase 7 (Homo sapiens), sequence (P50613 whole entry, the tested form may be a part): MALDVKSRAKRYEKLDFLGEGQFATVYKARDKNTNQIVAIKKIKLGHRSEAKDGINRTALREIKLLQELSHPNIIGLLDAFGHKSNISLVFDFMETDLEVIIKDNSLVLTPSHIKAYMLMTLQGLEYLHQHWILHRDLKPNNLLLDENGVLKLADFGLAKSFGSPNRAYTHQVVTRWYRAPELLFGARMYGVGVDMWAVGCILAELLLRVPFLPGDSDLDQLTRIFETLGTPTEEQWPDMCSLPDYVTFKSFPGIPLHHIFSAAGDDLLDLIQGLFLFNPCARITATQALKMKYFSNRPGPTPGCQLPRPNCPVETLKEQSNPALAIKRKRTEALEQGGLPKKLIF
Series [20] deals with Phosphatidylinositol 3-kinase C2 domain-containing subunit gamma (Homo sapiens) (UniProt O75747). Kind of series: Binding affinity to wild-type human partial length PIK3C2G (M1 to I1446 residues) expressed in mammalian expression system assessed as remaining unbound target protein level at 1000 nM by Kinomescan method relative to control. Summed up:
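KINOMEscan binding panel of 468 kinases/mutants. Inhibitor was tested at a single concentration of 1 μM. Binding is reported as percent of control, defined relative to a DMSO control.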

Phosphatidylinositol 3-kinase C2 domain-containing subunit gamma (Homo sapiens), sequence (O75747 whole entry, the tested form may be a part): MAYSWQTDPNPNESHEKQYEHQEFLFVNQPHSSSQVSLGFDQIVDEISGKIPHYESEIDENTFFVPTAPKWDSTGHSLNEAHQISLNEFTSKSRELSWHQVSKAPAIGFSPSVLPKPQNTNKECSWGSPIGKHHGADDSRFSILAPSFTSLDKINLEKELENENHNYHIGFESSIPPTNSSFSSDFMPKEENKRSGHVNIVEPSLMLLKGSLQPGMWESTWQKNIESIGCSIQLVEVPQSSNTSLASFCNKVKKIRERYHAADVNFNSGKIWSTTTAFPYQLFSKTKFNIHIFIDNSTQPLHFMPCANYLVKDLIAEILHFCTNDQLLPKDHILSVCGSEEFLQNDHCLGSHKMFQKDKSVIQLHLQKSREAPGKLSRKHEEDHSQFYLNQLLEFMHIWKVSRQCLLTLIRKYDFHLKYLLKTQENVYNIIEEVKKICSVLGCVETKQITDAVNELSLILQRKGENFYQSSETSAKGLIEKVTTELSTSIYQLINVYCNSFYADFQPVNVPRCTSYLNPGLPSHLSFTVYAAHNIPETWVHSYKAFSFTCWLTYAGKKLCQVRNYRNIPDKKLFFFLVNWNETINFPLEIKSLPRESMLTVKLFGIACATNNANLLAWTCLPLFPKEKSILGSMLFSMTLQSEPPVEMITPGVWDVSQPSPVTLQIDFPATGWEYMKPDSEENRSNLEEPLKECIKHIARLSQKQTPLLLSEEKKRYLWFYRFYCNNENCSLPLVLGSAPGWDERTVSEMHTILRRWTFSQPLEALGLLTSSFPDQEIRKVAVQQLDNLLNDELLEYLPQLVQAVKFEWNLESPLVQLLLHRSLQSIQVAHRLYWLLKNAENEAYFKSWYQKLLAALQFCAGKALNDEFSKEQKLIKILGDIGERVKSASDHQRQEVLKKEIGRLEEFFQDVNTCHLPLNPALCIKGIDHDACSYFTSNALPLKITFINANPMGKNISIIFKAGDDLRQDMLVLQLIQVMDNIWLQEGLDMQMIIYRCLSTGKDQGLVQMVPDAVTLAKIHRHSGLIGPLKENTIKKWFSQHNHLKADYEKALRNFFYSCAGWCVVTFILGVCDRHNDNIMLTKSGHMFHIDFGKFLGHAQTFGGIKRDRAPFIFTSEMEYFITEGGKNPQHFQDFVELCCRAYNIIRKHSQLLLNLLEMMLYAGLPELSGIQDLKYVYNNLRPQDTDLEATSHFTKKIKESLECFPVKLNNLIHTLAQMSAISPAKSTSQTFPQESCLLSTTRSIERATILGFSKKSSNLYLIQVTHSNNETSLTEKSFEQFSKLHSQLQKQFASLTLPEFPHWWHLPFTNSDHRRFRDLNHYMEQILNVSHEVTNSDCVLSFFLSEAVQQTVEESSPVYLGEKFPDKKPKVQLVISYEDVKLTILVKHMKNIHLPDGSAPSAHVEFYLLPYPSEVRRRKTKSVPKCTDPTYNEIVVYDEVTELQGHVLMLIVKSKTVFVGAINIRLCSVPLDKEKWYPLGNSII
Cyclin-dependent kinase 4 (Homo sapiens), sequence (P11802 whole entry, the tested form may be a part): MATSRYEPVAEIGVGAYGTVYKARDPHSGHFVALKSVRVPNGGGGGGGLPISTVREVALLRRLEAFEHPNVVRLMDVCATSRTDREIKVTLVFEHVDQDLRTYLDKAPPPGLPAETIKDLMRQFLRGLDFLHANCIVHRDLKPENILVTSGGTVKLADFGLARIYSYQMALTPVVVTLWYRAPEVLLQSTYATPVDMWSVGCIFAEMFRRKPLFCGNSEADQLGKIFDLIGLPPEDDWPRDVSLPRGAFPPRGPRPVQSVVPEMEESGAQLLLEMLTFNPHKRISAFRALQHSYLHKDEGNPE
Mitogen-activated protein kinase 9 (Homo sapiens), sequence (P45984 whole entry, looked up, the tested form may be a part): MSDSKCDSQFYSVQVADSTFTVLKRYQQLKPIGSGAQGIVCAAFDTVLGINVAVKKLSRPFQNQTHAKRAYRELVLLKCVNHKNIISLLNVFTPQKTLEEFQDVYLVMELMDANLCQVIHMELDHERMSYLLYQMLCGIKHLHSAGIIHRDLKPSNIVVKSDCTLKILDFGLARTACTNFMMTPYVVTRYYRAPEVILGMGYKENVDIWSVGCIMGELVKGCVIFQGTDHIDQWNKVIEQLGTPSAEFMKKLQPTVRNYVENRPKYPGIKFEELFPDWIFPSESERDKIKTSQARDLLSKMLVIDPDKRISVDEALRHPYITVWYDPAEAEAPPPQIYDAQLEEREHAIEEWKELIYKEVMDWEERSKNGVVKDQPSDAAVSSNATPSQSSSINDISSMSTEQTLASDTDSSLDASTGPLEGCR
Cyclin-dependent kinase-like 3 (Homo sapiens), sequence (Q8IVW4 whole entry, looked up, the tested form may be a part): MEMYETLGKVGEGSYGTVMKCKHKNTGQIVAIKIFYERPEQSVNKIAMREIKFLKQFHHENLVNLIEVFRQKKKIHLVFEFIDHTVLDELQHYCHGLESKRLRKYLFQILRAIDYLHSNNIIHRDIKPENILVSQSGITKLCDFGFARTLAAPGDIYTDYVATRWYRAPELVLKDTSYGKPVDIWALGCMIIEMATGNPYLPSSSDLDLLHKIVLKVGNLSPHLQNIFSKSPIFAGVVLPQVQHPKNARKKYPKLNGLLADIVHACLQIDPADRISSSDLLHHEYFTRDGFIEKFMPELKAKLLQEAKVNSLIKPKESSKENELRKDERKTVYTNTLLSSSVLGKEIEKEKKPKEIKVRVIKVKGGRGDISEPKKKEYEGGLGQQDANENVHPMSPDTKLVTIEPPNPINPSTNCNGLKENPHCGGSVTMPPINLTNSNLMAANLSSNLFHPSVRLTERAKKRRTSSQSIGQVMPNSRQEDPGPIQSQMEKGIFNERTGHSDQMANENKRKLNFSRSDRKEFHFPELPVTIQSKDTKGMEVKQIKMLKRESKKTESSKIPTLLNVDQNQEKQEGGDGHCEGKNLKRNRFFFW
Cyclin-dependent kinase 18 (Homo sapiens), sequence (Q07002 whole entry, the tested form may be a part): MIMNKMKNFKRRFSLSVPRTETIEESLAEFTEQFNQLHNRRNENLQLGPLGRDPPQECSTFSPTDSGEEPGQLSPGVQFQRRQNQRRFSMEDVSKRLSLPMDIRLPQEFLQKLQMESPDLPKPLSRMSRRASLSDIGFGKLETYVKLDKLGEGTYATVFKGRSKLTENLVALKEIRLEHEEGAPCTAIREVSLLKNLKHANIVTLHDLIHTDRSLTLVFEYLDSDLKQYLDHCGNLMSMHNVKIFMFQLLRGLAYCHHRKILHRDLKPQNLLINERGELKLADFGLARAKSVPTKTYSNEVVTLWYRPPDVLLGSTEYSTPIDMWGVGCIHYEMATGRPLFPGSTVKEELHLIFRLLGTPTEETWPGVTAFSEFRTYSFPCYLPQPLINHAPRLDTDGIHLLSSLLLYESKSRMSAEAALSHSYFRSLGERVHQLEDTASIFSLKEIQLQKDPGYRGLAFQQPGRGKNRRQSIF
Serine/threonine-protein kinase 17B (Homo sapiens), sequence (O94768 whole entry, the tested form may be a part): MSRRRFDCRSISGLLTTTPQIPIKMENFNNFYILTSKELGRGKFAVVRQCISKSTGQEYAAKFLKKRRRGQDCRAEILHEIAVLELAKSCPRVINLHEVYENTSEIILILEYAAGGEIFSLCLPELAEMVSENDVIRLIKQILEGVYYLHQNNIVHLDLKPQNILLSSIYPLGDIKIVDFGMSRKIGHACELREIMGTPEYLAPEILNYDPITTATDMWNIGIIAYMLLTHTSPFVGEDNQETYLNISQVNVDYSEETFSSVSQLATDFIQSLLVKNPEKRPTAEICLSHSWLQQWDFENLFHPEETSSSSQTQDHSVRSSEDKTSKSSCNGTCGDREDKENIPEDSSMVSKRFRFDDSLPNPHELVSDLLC
Serine/threonine-protein kinase Chk1 (Homo sapiens), sequence (O14757 whole entry, the tested form may be a part): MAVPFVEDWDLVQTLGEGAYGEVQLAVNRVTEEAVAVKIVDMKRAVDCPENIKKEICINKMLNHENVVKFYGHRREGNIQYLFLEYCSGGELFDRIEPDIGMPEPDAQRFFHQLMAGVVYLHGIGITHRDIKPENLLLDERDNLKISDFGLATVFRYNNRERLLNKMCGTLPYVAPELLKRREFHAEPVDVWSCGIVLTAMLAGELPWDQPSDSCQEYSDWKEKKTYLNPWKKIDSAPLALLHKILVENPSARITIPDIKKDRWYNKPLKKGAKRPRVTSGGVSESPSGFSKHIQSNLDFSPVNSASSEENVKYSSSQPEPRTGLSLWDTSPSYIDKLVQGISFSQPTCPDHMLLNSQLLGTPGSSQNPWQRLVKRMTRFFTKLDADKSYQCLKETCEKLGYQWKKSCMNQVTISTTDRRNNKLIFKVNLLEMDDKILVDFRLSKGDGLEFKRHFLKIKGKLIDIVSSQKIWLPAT
Cyclin-dependent kinase 14 (Homo sapiens), sequence (O94921 whole entry, the tested form may be a part): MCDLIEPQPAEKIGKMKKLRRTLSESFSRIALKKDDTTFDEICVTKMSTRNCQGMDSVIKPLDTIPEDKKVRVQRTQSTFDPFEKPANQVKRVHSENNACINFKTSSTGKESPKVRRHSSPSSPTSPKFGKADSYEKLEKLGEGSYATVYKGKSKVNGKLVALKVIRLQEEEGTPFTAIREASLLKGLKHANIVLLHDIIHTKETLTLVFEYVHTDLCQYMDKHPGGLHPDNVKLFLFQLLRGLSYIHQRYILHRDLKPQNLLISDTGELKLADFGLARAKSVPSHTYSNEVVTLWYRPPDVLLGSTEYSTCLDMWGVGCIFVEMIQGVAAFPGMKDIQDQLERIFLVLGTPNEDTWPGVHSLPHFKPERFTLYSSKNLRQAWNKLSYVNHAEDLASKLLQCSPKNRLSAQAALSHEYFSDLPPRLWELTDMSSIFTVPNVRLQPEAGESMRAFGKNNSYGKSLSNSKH

Consider `COCCN[C@H]1CC[C@H](Nc2cc(-c3csc(NCC4(C#N)CCOCC4)n3)c(Cl)cn2)CC1`, for which the Activity in series [1] turned out to be 8.2%; in [2], 87%; in series [3], 76%; in [4] it was 92%; in series [5], 83%; in series [6], 80%. Also, the Activity in series [7] was 91%; in [9] it was 93%; in series [10], 98%; in series [11] it was 90%; in series [12], 83%; in [13], 81%. In addition, the Activity in [14] was 95%; in series [15], 5.2%; in [16], 89%; in [17] it was 79%; in series [18], 49%; in [20], 80%. The same compound returned an AUC in series [8] of 16735.55 ng·h/mL. In addition, in series [19], the inhibition entry is “inactive”.

The term AUC denotes the area under the concentration-time curve, a measure of exposure. Read a high AUC as high exposure.
